ChEMBL document CHEMBL1126557, “Novel antiasthmatic agents with dual activities of thromboxane A2 synthetase inhibition and bronchodilation. 2. 4-(3-Pyridyl)-1(2H)-phthalazinones” (J Med Chem, 1993)
Values belong to the compound of their own block, whether it stands above or below them.

Legend:
[1] = species: Cavia porcellus; test: In vitro bronchodilatory activity in guinea pig isolated tracheal strips; type: functional; conditions: Trachea
[2] = biological target: T1, Thromboxane-A synthase (Rattus norvegicus) (UniProt P49430); test: Tested ex vivo against TXA2 production in male SD rats at 1 hr after peroral dose of 30 mg/kg and anesthetized with ether; type: functional, organism-based; design: dose 30 mg/kg
T1 sequence (whole entry): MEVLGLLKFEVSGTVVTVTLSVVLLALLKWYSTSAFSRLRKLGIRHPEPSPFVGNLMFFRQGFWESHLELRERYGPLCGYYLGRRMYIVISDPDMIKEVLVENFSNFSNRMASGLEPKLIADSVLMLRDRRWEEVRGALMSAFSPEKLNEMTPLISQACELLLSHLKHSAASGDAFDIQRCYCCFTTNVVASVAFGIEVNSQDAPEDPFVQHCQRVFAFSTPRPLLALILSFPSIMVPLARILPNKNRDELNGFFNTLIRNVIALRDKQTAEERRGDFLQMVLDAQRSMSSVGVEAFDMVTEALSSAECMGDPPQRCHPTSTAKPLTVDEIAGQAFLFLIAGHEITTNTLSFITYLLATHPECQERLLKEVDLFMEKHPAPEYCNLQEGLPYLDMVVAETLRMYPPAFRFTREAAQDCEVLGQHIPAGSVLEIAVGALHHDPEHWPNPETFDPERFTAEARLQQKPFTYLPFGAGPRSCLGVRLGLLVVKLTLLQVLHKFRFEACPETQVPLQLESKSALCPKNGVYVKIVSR
In short: (§1)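 Male SD rats (240–260 g), fasted 20 h, dosed orally with compound in 0.5% carboxymethylcellulose or vehicle alone. At 1 h, ether anesthesia and 2 mL cardiac blood taken and clotted at 37 °C for 90 min.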

[3] = tested on: Rattus norvegicus; test: Tested ex vivo against serum TXB2 production at 1 hr after oral dose of 3 mg/kg of drug to rat; type: functional; in short: as §1
[4] = tested on: Cavia porcellus; test: In vivo inhibitory effect on airway constriction induced by histamine 2-5 micro g/kg iv at 1 min after 10 mg/kg iv dose of compound; type: functional
In short: (§2)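 Male Dunkin-Hartley guinea pigs anesthetized with pentobarbital 35 mg/kg ip, jugular vein and trachea cannulated, ventilated at 10 mL/kg, 60 strokes/min. Insufflation pressure recorded. Histamine 2–5 μg/kg iv repeated every 10 min until a reproducible control response. Compound 10 mg/kg iv 1 min before the next challenge.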

[5] = tested on: Rattus norvegicus; test: Tested ex vivo against serum TXB2 production at 1 hr after oral dose of 30 mg/kg of drug to rat; type: functional; in short: as §1
[6] = biological target: T1, Thromboxane-A synthase (Rattus norvegicus); test: Tested ex vivo against TXA2 production in rat serum at 1 hr after peroral dose of 30 mg/kg and anesthetized with ether; type: functional, organism-based; design: dose 30 mg/kg; in short: as §1
[7] = tested on: Thromboxane-A synthase (Oryctolagus cuniculus); test: Tested in vitro against rabbit thromboxane A2 synthetase (TXA2) at 1 uM
[8] = tested on: Cavia porcellus; test: In vivo inhibitory effect on airway constriction induced by histamine 2-5 ug/kg iv at 1 min after 10 mg/kg iv dose of compound; type: functional; in short: as §2
[9] = biological target: T2, Thromboxane-A synthase (Rattus norvegicus, UniProt P49430); test: Tested in vitro against TXA2 synthetase inhibitory activity in rat whole blood; type: tissue-based
T2 sequence (P49430 whole entry): T1 sequence (whole entry)
In short: (§3)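 Non-anticoagulated human or rat blood split into 0.5-mL aliquots, each with one drug concentration or vehicle. Vortexed, then clotted 60 min at 37 °C. Serum deproteinized with EtOH and TXB2 measured by RIA. % inhibition against control.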

[10] = tested on: Cavia porcellus; test: Tested in vivo for anaphylactic bronchoconstriction in OA sensitized guinea pig at intraduodenal dose of 10 mg/kg for 30 min; type: functional; conditions: Lung, 0.5 h
In short: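 Male Hartley guinea pigs (300–400 g) sensitized by ip and sc injection of 50 mg ovalbumin 15 days earlier. Anesthetized with pentobarbital 35 mg/kg ip, insufflation pressure recorded. Compound 10 mg/kg intraduodenal 30 min before challenge with OA aerosol (10 mg/mL, 10 s, ultrasonic nebulizer) through a by-passed ventilatory system. Reported as % inhibition.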

[11] = species: Cavia porcellus; test: In vitro inhibitory effect on the spasmogen-contracted guinea pig tracheal strips in presence of acetylcholine; type: functional; conditions: Trachea
In short: (§4)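 Tracheal strips in oxygenated Krebs-Henseleit, preincubated 60 min with indomethacin (3 μM) to remove spontaneous tone, resting tension 1 g. Contraction induced by acetylcholine (10^-5 M final) or histamine (10^-4 M final), with indomethacin present. Compound added cumulatively […]. […] IC50 taken from the concentration-response curve.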

[12] = tested on: Cavia porcellus; test: Tested in vivo for histamine-induced bronchoconstriction in guinea pig at intraduodenal dose of 10 mg/kg for 30 min; type: functional; conditions: 0.5 h
In short: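 Anesthetized, ventilated guinea pigs (pentobarbital 35 mg/kg ip) with insufflation pressure recorded. Histamine 2–5 μg/kg iv given repeatedly until a reproducible response. Compound 10 mg/kg injected into the duodenum through a catheter 30 min before histamine challenge. Expressed as % inhibition of the control response.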

[13] = species: Cavia porcellus; test: In vitro inhibitory effect on the contraction of guinea pig tracheal strips was examined for spontaneous contraction; type: functional; conditions: Trachea
[14] = biological target: T3, Thromboxane-A synthase (Homo sapiens, UniProt P24557); test: Tested in vitro against TXA2 synthetase inhibitory activity in human platelet
T3 sequence (P24557 whole entry): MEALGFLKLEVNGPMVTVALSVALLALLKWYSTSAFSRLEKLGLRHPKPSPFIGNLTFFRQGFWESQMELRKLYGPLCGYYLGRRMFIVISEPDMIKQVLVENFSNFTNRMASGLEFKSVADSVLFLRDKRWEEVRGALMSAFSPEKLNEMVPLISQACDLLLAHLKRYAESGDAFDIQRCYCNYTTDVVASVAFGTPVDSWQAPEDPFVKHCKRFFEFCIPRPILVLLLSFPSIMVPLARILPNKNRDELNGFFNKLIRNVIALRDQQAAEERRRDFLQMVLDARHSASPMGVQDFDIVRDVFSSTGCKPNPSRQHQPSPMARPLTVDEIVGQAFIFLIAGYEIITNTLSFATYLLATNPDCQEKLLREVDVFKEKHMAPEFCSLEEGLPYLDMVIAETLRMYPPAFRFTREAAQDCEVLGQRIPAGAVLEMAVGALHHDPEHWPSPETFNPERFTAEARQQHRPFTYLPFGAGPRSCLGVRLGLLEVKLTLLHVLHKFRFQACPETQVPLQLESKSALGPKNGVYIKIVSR
In short: (§5)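 Citrated human or rat blood centrifuged to platelet-rich plasma and platelets resuspended in Krebs-Henseleit at 1×10^8 cells/mL. Used for TXB2 production.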

[15] = biological target: T3, Thromboxane-A synthase; test: Tested in vitro against TXA2 synthetase inhibitory activity in human microsome
In short: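 Commercial human platelet microsomes. Preincubated with compound for 3 min at 25 °C in Tris-HCl 15 mM, NaCl 140 mM, glucose 10 mM, pH 7.6. Arachidonic acid 1–3 μM added, then 3 min at 25 °C. Stopped by chilling and acidifying to pH 3 with HCl, centrifuged, supernatant TXB2 measured by RIA.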

[16] = species: Cavia porcellus; test: In vitro inhibitory effect on the spasmogen-contracted guinea pig tracheal strips in presence of histamine; type: functional; conditions: Trachea; in short: as §4
[17] = biological target: T3, Thromboxane-A synthase; test: Tested in vitro against TXA2 synthetase inhibitory activity in human whole blood; type: tissue-based; in short: as §3
[18] = biological target: T2, Thromboxane-A synthase; test: Tested in vitro against TXA2 synthetase inhibitory activity in rat platelet; in short: as §5
[19] = tested on: Cavia porcellus; test: Tested in vivo for spasmogen inhalation induced collapse in conscious guinea pig in presence of acetylcholine (0.2%); type: functional
In short: (§6)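 Male guinea pigs (400–500 g), conscious, dosed orally with compound or vehicle, then placed in chambers. At 1 h, exposed for 9 min to spasmogen aerosol (acetylcholine 0.2% or histamine 0.03%). Time to collapse recorded; no collapse within 9 min counted as full protection. ≥3 doses tested. RD100 is the oral dose prolonging collapse time by 100 s over vehicle.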

[20] = tested on: Cavia porcellus; test: Tested in vivo for spasmogen inhalation induced collapse in conscious guinea pig in presence of histamine (0.03%); type: functional; in short: as §6
[21] = tested on: Cavia porcellus; test: Tested in vivo for histamine-induced bronchoconstriction in guinea pig at intraduodenal dose of 60 mg/kg; type: functional
In short: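 Male Dunkin-Hartley guinea pigs under ip pentobarbital (35 mg/kg), jugular vein and trachea cannulated, ventilated at 10 mL/kg, 60 strokes/min; insufflation pressure recorded by transducer. Histamine (1–5 μg/kg iv) repeated every 10 min until the control response was reproducible. Drug given intraduodenally through a catheter 30 min before histamine challenge.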

SMILES: CC(C)n1nc(-c2cncs2)c2ccccc2c1=O
- IC50 [1]: 3.39 µM
- inhibition [2]: 71%

SMILES: Oc1nnc(-c2nccs2)c2ccccc12
- IC50 [1]: 4.57 µM
- inhibition [2]: 23%

SMILES: Cn1nc(-c2cncs2)c2ccccc2c1=O
- IC50 [9]: 3.3 µM
- inhibition in vivo at 10 mg/kg [10]: 61%
- inhibition in vivo at 3 mg/kg [3]: 50%
- IC50 [11]: 46 µM
- inhibition in vivo at 10 mg/kg [12]: 68%
- IC50 [13]: 1.8 µM
- IC50 [14]: 0.5 µM
- inhibition in vivo at 30 mg/kg [5]: 83%
- IC50 [1]: 1.58 µM
- IC50 [15]: 3.9 µM
- IC50 [16]: 28 µM
- IC50 [17]: 8.7 µM
- IC50 [18]: 0.3 µM
- RD100 [19]: 6.6 mg/kg
- RD100 [20]: 11.2 mg/kg
- inhibition [6]: 83%

SMILES: O=c1c2ccccc2c(-c2cccnc2)nn1CCSc1ccccc1
- IC50 [1]: 9.12 µM
- inhibition [2]: 52%

SMILES: CCn1nc(-c2cncs2)c2ccccc2c1=O
- IC50 [1]: 0.562 µM
- inhibition [7]: 77%
- inhibition [6]: 69%

SMILES: CCCCn1nc(-c2cccnc2)c2ccccc2c1=O
- IC50 [1]: 2.29 µM
- inhibition [7]: 91%
- inhibition [6]: 100%

SMILES: Cn1c(=O)c2[nH]cnc2n(C)c1=O.Cn1c(=O)c2[nH]cnc2n(C)c1=O.NCCN [AMINOPHYLLINE]
- inhibition in vivo at 10 mg/kg [10]: 42%
- IC50 [11]: 300 µM
- inhibition in vivo at 60 mg/kg [21]: 87%
- inhibition in vivo at 10 mg/kg [4]: 86%
- IC50 [13]: 44 µM
- IC50 [16]: 320 µM
- RD100 [19]: 66 mg/kg
- RD100 [20]: >60 mg/kg
- inhibition [6]: 0%

More lines, main results first:

- IC50 [1]: > 1000 µM
- inhibition [6]: 92%
SMILES: O=C(O)/C=C/c1ccc(Cn2ccnc2)cc1 [OZAGREL]
- inhibition in vivo at 3 mg/kg [3]: 86%
- inhibition in vivo at 10 mg/kg [4]: 0%
- inhibition in vivo at 30 mg/kg [5]: 92%

- IC50 [1]: 11.5 µM
- inhibition [7]: 63%
- inhibition [6]: 94%
SMILES: Cn1nc(-c2cccnc2)c2ccccc2c1=O
- inhibition in vivo at 10 mg/kg [8]: 97%

- inhibition [7]: 37%
SMILES: O=c1c2ccccc2c(-c2cccnc2)nn1CCn1ccnc1
- inhibition in vivo at 10 mg/kg [4]: 97%

- IC50 [9]: 1.7 µM
- IC50 [11]: 57 µM
- IC50 [13]: 1.6 µM
- IC50 [14]: 27.9 µM
- IC50 [1]: 1.32 µM
- inhibition [7]: 87%
- IC50 [15]: 1.6 µM
- IC50 [16]: 46 µM
- IC50 [17]: 2.3 µM
- IC50 [18]: 1.3 µM
- inhibition [6]: 92%
SMILES: CCn1nc(-c2cccnc2)c2ccccc2c1=O
- inhibition in vivo at 10 mg/kg [10]: 71%
- inhibition in vivo at 3 mg/kg [3]: 66%
- inhibition in vivo at 10 mg/kg [12]: 72%
- inhibition in vivo at 30 mg/kg [5]: 92%
- inhibition in vivo at 10 mg/kg [8]: 100%
- RD100 [19]: 3.8 mg/kg
- RD100 [20]: 6.5 mg/kg

- IC50 [1]: 2.14 µM
- inhibition [7]: 70%
- inhibition [6]: 82%
SMILES: C=CCn1nc(-c2cccnc2)c2ccccc2c1=O
- inhibition in vivo at 10 mg/kg [4]: 100%

- IC50 [1]: 2.45 µM
- inhibition [7]: 97%
- inhibition [6]: 86%
SMILES: O=c1c2ccccc2c(-c2cccnc2)nn1Cc1ccccc1
